For three molecules, pKa, Papp B→A and half-life results are on record in ChEMBL document CHEMBL1909513, “A double prodrug system for colon targeting of benzenesulfonamide COX-2 inhibitors” (Bioorg Med Chem Lett, 2011).

Data set [1] in a line: Dissociation constant, pKa of the compound. The data set is classed as physicochemical.
Data set [2] in a line: Secretory transport of the compound through transepithelial human Caco2 model. The data set is classed as ADME, cell-based. The note with it: Caco-2.
Data set [3] is described as follows: Chemical stability of the compound in borate buffered saline assessed as half life of cyclization at pH 6.28. The data set is classed as physicochemical. An outline of the steps: (§1)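 Lactamization of the amino intermediate in borate-buffered saline, pH range 5–8, 37 °C, ionic strength 0.12 (figure legend gives I = 0.05). Parent loss and formation of parent drug and dihydroquinolone followed by HPLC, validated at 1.1–16.6 µM. Apparent first-order rate constants fitted by nonlinear regression, three determinations per pH; half-lives derived from these constants.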

Data set [4] can be described thus: Chemical stability of the compound in borate buffered saline assessed as half life of cyclization at pH 7.4. The data set is classed as physicochemical. Put shortly:
as §1

Data set [5] can be described thus: Chemical stability of the compound in borate buffered saline assessed as half life of cyclization at pH 6. The data set is classed as physicochemical. An outline of the steps:
as §1

Data set [6] can be described thus: Chemical stability of the compound in borate buffered saline assessed as half life of cyclization at pH 6.2. The data set is classed as physicochemical. Put shortly:
as §1

Data set [7] is described as follows: Chemical stability of the compound in borate buffered saline assessed as half life of cyclization at pH 7. The data set is classed as physicochemical. Put shortly:
as §1

Data set [8] in a line: Chemical stability of the compound in borate buffered saline assessed as half life of cyclization at pH 6.4. The data set is classed as physicochemical. Put shortly: as §1
Data set [9] in a line: Chemical stability of the compound in borate buffered saline assessed as half life of cyclization at pH 5.52. The data set is classed as physicochemical. Put shortly:
as §1

Data set [10] in a line: Chemical stability of the compound in borate buffered saline assessed as half life of cyclization at pH 6.11. The data set is classed as physicochemical. Put shortly: as §1

Structures are written as SMILES.

For orientation: pKa means the negative logarithm of the acid dissociation constant. Molecule `CCC(=O)NS(=O)(=O)c1ccc(-c2c(-c3ccccc3)noc2C)cc1` [PARECOXIB] displayed a pKa in data set [1] of 4.9.

By Papp B→A is commonly meant the apparent permeability from the basolateral to the apical side of a cell layer. In the case of `Cc1ccc(-c2cc(C(F)(F)F)nn2-c2ccc(S(N)(=O)=O)cc2)cc1` [CELECOXIB], the Papp B→A in data set [2] worked out at 12.4 ×10⁻⁶ cm/s.

The term half-life denotes the time needed for the level to fall by half in the phase considered. Consider `Cc1ccc(-c2cc(C(F)(F)F)nn2-c2ccc(S(=O)(=O)NC(=O)CCc3ccccc3N)cc2)cc1`, for which the half-life in [3] was determined as 41.2 min; in data set [4], 632 min; in [5] it was 10.9 min; in [6] it was 29.5 min; in data set [7] it was 130 min; in data set [8], 60.3 min. In addition, the figures for the half-life in data set [9] and in [10] were 10.2 min and 15.2 min, respectively.
